In ChEMBL document CHEMBL6120953, “Targeting Plasmodium falciparum IspD in the Methyl-d-erythritol Phosphate Pathway: Urea-Based Compounds with Nanomolar Potency on Target and Low-Micromolar Whole-Cell Activity” (J Med Chem, 2024):
Calls of active or inactive are those of the source. No cut-off for these calls is given here.

Tests used:
Plasmodium falciparum [1] = assay: Uncompetitive inhibition of Plasmodium falciparum IspD at 19.5 to 625 uM in presence of MEP by lineweaver-burk plot analysis; conditions: dose 19.5-625 µM
Method in brief: (§1)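 LC-MS IspD assay without coupling enzymes: 0.1 μM PfIspD, 2.0 mM MgCl2 in 100 mM Tris-HCl pH 7.6, 1 mM DTT, preincubated with inhibitor 10 min at 37 °C. One substrate varied 0–500 μM with the other at 500 μM; 40 min at 37 °C, heat-stopped at 95 °C. CDP-ME product quantified by HILIC LC-MS/MS with internal standard; Lineweaver–Burk plots.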

Plasmodium falciparum [2] = assay: Non-competitive inhibition of Plasmodium falciparum IspD at 19.5 to 625 uM in presence of CTP by lineweaver-burk plot analysis; conditions: dose 19.5-625 µM; method in brief: as §1

inhibition (Plasmodium falciparum [1]): Active
inhibition (Plasmodium falciparum [2]): Active
SMILES: N#Cc1ccc(NC(=O)Nc2cccc(S(=O)(=O)N3CCCC3)c2)cc1
